The experiment addresses Transcription factor p65 (Human, UniProt Q04206). Description: Inhibition of NFkappaB p65 in human RPMI-8226 cells incubated for 2 hrs by ELISA. The method, boiled down:
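Target levels measured by ELISA kits in RPMI-8226 cells. Cells were seeded and grown 24 h at 37 °C, then exposed 72 h to a semi-log series of concentrations. Sample was incubated 2 h at 37 °C, followed by detection reagents A and B (1 h each), TMB substrate and stop solution, with OD read at 450 nm. IC50 was taken from sigmoidal dose-response nonlinear regression of % activity.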

Broadly, the IC50 is the concentration that inhibits the measured activity by half. High values mean lower potency, low ones higher potency.

Sequence of Transcription factor p65 (Q04206 whole entry): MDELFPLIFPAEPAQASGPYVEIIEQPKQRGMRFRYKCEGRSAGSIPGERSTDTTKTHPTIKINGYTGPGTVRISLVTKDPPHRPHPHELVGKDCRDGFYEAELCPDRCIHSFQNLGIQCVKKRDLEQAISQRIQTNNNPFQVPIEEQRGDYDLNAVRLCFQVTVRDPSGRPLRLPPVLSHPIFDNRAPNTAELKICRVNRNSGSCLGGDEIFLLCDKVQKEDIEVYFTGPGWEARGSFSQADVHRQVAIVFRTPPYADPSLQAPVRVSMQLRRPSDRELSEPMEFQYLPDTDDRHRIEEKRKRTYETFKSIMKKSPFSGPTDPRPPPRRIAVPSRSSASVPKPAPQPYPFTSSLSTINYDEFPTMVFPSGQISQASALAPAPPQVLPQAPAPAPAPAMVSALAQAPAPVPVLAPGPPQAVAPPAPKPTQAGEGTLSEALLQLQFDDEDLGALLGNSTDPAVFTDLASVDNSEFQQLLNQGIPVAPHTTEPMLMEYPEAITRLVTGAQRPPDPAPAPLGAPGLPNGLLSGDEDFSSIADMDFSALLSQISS

`COc1ccc(/C=C/C(=O)c2nnn(-c3ccc(Cl)cc3)c2C)cc1OC` registered a half-inhibitory concentration (IC50) of 134 nM. On to `COc1cc2ncnc(Nc3ccc(F)c(Cl)c3)c2cc1OCCCN1CCOCC1` [ZD1839], for which the IC50 was 55 nM.

For the origin of these results see BindingDB's records for doi:10.1016/j.ejmech.2020.112062 (Mansoura University, 2020).
